The target of assay [1] is Integrin alpha-IIb/beta-3 (Homo sapiens, UniProt P05106+P08514). Put plainly: Inhibition of aggregation of human gel-purified platelets (GPIIbIIIa GPP). The format is functional. An outline of the steps: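 Human platelets from healthy-volunteer platelet-rich plasma were gel-purified on sepharose and used at 2×10^8 platelets/mL with 1 mM CaCl2 and 1 mg/mL fibrinogen. Aggregation was measured with or without compound at several concentrations and IC50 calculated. Values are single determinations.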

In assay [2] the target is T1, Integrin alpha-V/beta-3 (Homo sapiens, UniProt P05106+P06756). Description: Inhibitory activity against beta-3-transfected 293 cells using alpha-V beta-3 antagonism assay. The format is functional, cell-based, HEK293. The method in brief: (§1)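 Fibrinogen-coated plates were blocked with BSA in PBS. HEK293 cells expressing human β3 subunit were preincubated 15 min at 37 °C with or without compound, then allowed to adhere for 60 min. Nonadherent cells were washed off with PBS, adherent cells lysed, and β-galactosidase activity read. IC50 was derived from standard curves and reported ± SEM.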

In assay [3] the target is T1, Integrin alpha-V/beta-3. Description: Inhibitory activity against beta-3-transfected 293 cells using alphaV-beta3 antagonism assay. The format is functional, cell-based, HEK293. An outline of the steps: as §1
Assay [4] has as its target T1, Integrin alpha-V/beta-3. Description: Inhibition of Vitronectin receptor (alpha V beta 3) binding. The format is protein-complex assay.
Assay [5] concerns the target T1, Integrin alpha-V/beta-3. Description: Inhibition of adhesion of integrin beta-3-transfected HEK293 cells to fibrinogen. It counts as functional, cell-based. An outline of the steps:
as §1

T1 sequence (P05106 27-788 limits assumed): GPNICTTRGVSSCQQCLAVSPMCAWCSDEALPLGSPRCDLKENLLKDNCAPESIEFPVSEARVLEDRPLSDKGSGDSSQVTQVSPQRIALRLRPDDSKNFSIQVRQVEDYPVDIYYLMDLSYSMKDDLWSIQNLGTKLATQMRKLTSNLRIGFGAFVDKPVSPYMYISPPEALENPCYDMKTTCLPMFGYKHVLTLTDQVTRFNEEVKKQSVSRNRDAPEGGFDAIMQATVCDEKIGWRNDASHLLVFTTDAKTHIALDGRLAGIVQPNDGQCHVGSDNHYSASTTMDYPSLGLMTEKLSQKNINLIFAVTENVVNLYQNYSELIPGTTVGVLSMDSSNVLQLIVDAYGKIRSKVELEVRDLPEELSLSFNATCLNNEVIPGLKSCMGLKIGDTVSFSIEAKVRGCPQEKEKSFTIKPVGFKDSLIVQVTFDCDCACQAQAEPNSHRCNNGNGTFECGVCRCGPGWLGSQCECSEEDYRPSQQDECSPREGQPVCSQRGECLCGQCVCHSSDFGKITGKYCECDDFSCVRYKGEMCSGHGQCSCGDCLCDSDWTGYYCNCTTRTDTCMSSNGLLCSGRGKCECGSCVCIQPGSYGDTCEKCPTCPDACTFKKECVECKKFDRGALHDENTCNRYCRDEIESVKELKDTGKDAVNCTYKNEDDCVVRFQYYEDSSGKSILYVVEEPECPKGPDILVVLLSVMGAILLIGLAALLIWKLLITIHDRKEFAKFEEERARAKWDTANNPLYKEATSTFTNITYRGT
T1 sequence (P06756 31-889 limits assumed): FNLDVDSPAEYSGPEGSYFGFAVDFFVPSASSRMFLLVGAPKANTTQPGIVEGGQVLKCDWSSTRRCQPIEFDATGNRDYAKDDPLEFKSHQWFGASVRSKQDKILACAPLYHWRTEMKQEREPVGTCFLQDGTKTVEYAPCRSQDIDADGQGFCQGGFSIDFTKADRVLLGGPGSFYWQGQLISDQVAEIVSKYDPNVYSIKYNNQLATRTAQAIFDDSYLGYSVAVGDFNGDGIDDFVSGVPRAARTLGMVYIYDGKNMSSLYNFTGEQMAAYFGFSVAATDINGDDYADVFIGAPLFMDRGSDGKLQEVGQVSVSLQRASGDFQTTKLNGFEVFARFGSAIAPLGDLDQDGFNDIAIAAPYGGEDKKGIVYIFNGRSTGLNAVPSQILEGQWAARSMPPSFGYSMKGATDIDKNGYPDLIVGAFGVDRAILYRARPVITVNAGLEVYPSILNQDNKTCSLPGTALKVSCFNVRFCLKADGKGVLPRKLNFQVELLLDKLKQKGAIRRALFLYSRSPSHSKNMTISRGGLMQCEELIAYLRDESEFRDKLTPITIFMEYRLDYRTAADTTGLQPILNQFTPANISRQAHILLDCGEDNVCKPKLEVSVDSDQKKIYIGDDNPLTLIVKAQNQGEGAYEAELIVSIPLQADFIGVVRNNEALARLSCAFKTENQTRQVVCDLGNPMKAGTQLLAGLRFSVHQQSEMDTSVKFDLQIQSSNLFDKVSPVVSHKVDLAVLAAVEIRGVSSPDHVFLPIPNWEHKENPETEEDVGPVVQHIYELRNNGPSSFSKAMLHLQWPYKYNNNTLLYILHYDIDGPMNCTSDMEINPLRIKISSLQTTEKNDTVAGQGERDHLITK
T1 sequence (P06756 891-1048 limits assumed): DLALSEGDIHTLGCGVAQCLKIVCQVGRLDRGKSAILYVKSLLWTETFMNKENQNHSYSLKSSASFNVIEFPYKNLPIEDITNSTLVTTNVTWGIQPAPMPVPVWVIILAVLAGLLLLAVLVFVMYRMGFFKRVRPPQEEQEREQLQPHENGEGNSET
Sequence of Integrin alpha-IIb/beta-3 (P05106 27-788 limits assumed): as the sequence (P05106 27-788 limits assumed) above
Sequence of Integrin alpha-IIb/beta-3 (P08514 32-887 limits assumed): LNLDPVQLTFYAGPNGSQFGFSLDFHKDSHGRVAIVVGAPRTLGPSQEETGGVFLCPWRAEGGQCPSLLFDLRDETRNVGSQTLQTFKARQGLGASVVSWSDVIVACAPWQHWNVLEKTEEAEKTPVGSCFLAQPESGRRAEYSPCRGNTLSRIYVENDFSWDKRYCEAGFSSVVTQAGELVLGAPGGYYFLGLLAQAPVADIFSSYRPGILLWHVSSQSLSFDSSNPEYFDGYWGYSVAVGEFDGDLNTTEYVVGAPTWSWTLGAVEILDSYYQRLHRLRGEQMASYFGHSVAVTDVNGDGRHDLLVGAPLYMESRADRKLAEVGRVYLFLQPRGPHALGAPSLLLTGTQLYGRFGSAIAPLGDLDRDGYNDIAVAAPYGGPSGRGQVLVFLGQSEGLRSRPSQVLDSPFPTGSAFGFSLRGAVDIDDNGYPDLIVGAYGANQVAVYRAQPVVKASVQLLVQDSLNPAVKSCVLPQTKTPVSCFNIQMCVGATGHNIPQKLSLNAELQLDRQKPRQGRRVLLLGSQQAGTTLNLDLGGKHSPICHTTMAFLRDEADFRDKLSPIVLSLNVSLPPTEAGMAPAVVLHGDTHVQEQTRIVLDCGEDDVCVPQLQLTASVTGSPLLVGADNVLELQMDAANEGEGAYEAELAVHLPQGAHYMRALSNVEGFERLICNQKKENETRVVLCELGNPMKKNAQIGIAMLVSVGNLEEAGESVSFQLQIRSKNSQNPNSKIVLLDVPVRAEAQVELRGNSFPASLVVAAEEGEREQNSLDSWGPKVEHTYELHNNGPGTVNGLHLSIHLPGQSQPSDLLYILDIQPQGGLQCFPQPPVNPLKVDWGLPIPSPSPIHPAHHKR
Sequence of Integrin alpha-IIb/beta-3 (P08514 891-1039 limits assumed): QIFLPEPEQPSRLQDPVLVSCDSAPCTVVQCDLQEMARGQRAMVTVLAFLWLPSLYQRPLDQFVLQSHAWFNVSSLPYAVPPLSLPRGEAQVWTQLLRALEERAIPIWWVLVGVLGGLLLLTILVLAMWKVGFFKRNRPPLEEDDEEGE

In assay [1], `Cc1cc(C)c(S(=O)(=O)N[C@@H](CNC(=O)C2=NOC(CCCC(=O)Nc3ncc[nH]3)C2)C(=O)O)c(C)c1` (some centres undefined) registered an IC50 of 61000 nM.

The compound `Cc1cc(C)c(S(=O)(=O)N[C@@H](CC(=O)Nc2ccc3c(cnn3CCCNc3ccccn3)c2)C(=O)O)c(C)c1` had a half-inhibitory concentration (IC50) in assay [2] of 840 nM.

On to `Cc1cc(C)c(S(=O)(=O)N[C@@H](CNC(=O)c2cccc3c2cnn3CCCNc2ncc[nH]2)C(=O)O)c(C)c1`, for which the figures for the 50% inhibitory concentration (IC50) in assay [3] and in assay [4] were 25 nM and below 0.1 nM, respectively.

Compound `CC(C)CCC(=O)N[C@@H](CNC(=O)c1ccc2c(cnn2CCCNc2ccccn2)c1)C(=O)O` displayed an IC50 in assay [2] above 1000 nM.

In the case of `O=C(NC[C@H](NS(=O)(=O)c1ccc2ccccc2c1)C(=O)O)c1ccc2c(cnn2CCCNc2ncc[nH]2)c1`, in assay [2], the IC50 turned out to be 4.7 nM.

In assay [2], `O=C(NC[C@H](NS(=O)(=O)c1ccc(Cl)c(Cl)c1)C(=O)O)c1ccc2c(cnn2CCCNc2ncc[nH]2)c1` came in with a half-maximal inhibitory concentration (IC50) of 10 nM.

In assay [2], `Cc1cc(C)c(S(=O)(=O)N[C@@H](CNC(=O)c2ccc3c(cnn3CCCNc3cc[nH]n3)c2)C(=O)O)c(C)c1` showed an IC50 above 1000 nM.

For `O=C(O)CCNC(=O)c1ccc2c(cnn2CCCNc2ccccn2)c1`, in assay [2], the IC50 is above 1000 nM.

As to `Cc1cc(C)c(S(=O)(=O)N[C@@H](CN(C)C(=O)c2ccc3c(cnn3CCCNc3ccccn3)c2)C(=O)O)c(C)c1`, the 50% inhibitory concentration (IC50) in assay [2] is above 1000 nM.

`CC(C)(C)c1ccc(S(=O)(=O)N[C@@H](CNC(=O)c2ccc3c(cnn3CCCNc3ncc[nH]3)c2)C(=O)O)cc1` had an IC50 in assay [2] of 120 nM.

As to `O=C(N[C@@H](CNC(=O)c1ccc2c(cnn2CCCNc2ccccn2)c1)C(=O)O)OCc1ccccc1`, in assay [2], half-maximal inhibition (IC50) was put at 300 nM.

Take `O=C(N[C@@H](CNC(=O)c1ccc2c(cnn2CCNC2=NCCN2)c1)C(=O)O)OCc1ccccc1`: the figures for the IC50 in assay [3] and in assay [4] were above 1000 nM and 51 nM, respectively.

On to `O=C(N[C@@H](CNC(=O)c1ccc2c(cnn2CCCNc2ncc[nH]2)c1)C(=O)O)OCc1ccccc1`, for which the IC50 in assay [2] was determined as 74 nM.

As for `O=C(NC[C@H](NS(=O)(=O)c1ccccc1)C(=O)O)c1ccc2c(cnn2CCCNc2ccccn2)c1`, inhibition in assay [2] was half-maximal at 120 nM (IC50).

In assay [2], `CC(=O)Nc1ccc(S(=O)(=O)N[C@@H](CNC(=O)c2ccc3c(cnn3CCCNc3ncc[nH]3)c2)C(=O)O)cc1` came in with an IC50 of 150 nM.

`O=C(NC[C@H](NS(=O)(=O)c1ccc(Cl)cc1)C(=O)O)c1ccc2c(cnn2CCCNc2ncc[nH]2)c1` had an IC50 in assay [2] of 10 nM. Compared with the last compound, the IC50 is about 15-fold lower.

In turn, `CC(C)CNS(=O)(=O)N[C@@H](CNC(=O)c1ccc2c(cnn2CCCNc2ccccn2)c1)C(=O)O` gave an IC50 in assay [2] above 1000 nM.

`O=C(NC[C@H](NS(=O)(=O)c1cccc2ccccc12)C(=O)O)c1ccc2c(cnn2CCCNc2ncc[nH]2)c1` displayed an IC50 in assay [2] of 13 nM. In other words, the double-digit nanomolar range.

For `O=C(NC[C@H](NS(=O)(=O)NCc1ccccc1)C(=O)O)c1ccc2c(cnn2CCCNc2ccccn2)c1`, the IC50 in assay [2] was 600 nM.

Take `O=C(NCc1ccccc1)N[C@@H](CNC(=O)c1ccc2c(cnn2CCCNc2ccccn2)c1)C(=O)O`: the IC50 in assay [2] was above 1000 nM.

On to `O=C(Nc1ccccc1)N[C@@H](CNC(=O)c1ccc2c(cnn2CCCNc2ccccn2)c1)C(=O)O`, for which the half-maximal inhibitory concentration (IC50) in assay [2] was above 1000 nM.

The compound `COc1ccc(S(=O)(=O)N[C@@H](CNC(=O)c2ccc3c(cnn3CCCNc3ncc[nH]3)c2)C(=O)O)cc1` displayed an IC50 in assay [2] of 26 nM.

`Cc1cc(C)c(NS(=O)(=O)N[C@@H](CNC(=O)c2ccc3c(cnn3CCCNc3ccccn3)c2)C(=O)O)c(C)c1`: the IC50 in assay [2] turned out to be 360 nM.

Consider `O=C(O)CCNC(=O)c1ccc2c(cnn2CCCNc2ncc[nH]2)c1`, for which the 50% inhibitory concentration (IC50) in assay [2] was above 1000 nM.

For `CCCCS(=O)(=O)N[C@@H](CNC(=O)c1ccc2c(cnn2CCCNc2ccccn2)c1)C(=O)O`, inhibition in assay [2] was half-maximal at 360 nM (IC50).

The compound `Cc1cc(C)c(S(=O)(=O)NCCNC(=O)c2ccc3c(cnn3CCCNc3ncc[nH]3)c2)c(C)c1` displayed an IC50 in assay [2] above 1000 nM.

`O=C(N[C@@H](CNC(=O)c1ccc2nn(CCCNC3=NCCN3)cc2c1)C(=O)O)OCc1ccccc1`: the IC50 in assay [3] is above 1000 nM; in assay [4], 55 nM.

For the compound `O=C(N[C@H](CNC(=O)c1ccc2cnn(CCCNC3=NCCN3)c2c1)C(=O)O)OCc1ccccc1`, the IC50 in assay [3] is above 1000 nM; in assay [4], 1500 nM.

In assay [2], `O=C(NC[C@H](NS(=O)(=O)c1ccccc1)C(=O)O)c1ccc2c(cnn2CCCNc2ncc[nH]2)c1` came in with an IC50 of 44 nM.

In the case of `Cc1cc(C)c(S(=O)(=O)N[C@@H](CNC(=O)c2ccc3c(cnn3CCCNc3ccccn3)c2)C(=O)O)c(C)c1`, the IC50 in assay [2] was 48 nM.

As for `Cc1cc(C)c(S(=O)(=O)N[C@H](CNC(=O)c2ccc3c(cnn3CCCNc3ncc[nH]3)c2)C(=O)O)c(C)c1`, the IC50 in assay [2] stood at 290 nM.

As to `O=C(NC[C@H](NS(=O)(=O)Cc1ccccc1)C(=O)O)c1ccc2c(cnn2CCCNc2ccccn2)c1`, the IC50 in assay [2] was above 1000 nM.

For the compound `Cc1cc(C)c(S(=O)(=O)N[C@@H](CNC(=O)c2ccc3c(cnn3CCCNC3=NCCCN3)c2)C(=O)O)c(C)c1`, in assay [5], the IC50 was found to be 28 nM.

As to `O=C(CCc1ccccc1)N[C@@H](CNC(=O)c1ccc2c(cnn2CCCNc2ccccn2)c1)C(=O)O`, the IC50 in assay [2] is above 1000 nM.

As to `Cc1cc(C)c(S(=O)(=O)N[C@@H](CNC(=O)c2ccc3c(cnn3CCCNC3=NCCN3)c2)C(=O)O)c(C)c1`, the IC50 in assay [5] worked out at 70 nM.

`O=C(NC[C@H](NS(=O)(=O)c1ccc(-c2ccccc2)cc1)C(=O)O)c1ccc2c(cnn2CCCNc2ncc[nH]2)c1` showed an IC50 in assay [2] of 35 nM. That is a double-digit nanomolar value.

On to `O=C(N[C@@H](CNC(=O)c1cccc2c1cnn2CCCNC1=NCCN1)C(=O)O)OCc1ccccc1`, for which the IC50 in assay [3] is above 1000 nM; in assay [4], 7.3 nM.

`Cc1cc(C)c(S(=O)(=O)N[C@@H](CNC(=O)c2ccc3c(cnn3CCCNc3ncc[nH]3)c2)C(=O)O)c(C)c1` displayed an IC50 in assay [2] of 2.3 nM.

In turn, `O=C(NC[C@H](NS(=O)(=O)c1c(Cl)cccc1Cl)C(=O)O)c1ccc2c(cnn2CCCNc2ncc[nH]2)c1` returned an IC50 in assay [2] of 8.5 nM.

Take `Cc1cc(-c2ccccc2)cc(C)c1S(=O)(=O)N[C@@H](CNC(=O)c1ccc2c(cnn2CCCNc2ncc[nH]2)c1)C(=O)O`: in assay [2], the 50% inhibitory concentration (IC50) turned out to be 4.9 nM. This IC50 is about 1.7-fold lower than that of the compound before.

`O=C(O)C[C@H](NC(=O)c1ccc2c(cnn2CCCNc2ccccn2)c1)C(=O)NCCc1ccccc1` yielded an IC50 in assay [2] above 1000 nM.

Turning to `CC(C)COC(=O)N[C@@H](CNC(=O)c1ccc2c(cnn2CCCNc2ccccn2)c1)C(=O)O`, the IC50 in assay [2] turned out to be 240 nM. That is a sub-micromolar value.

Regarding `O=C(N[C@@H](CNC(=O)c1ccc2c(cnn2CCCCNC2=NCCN2)c1)C(=O)O)OCc1ccccc1`, the IC50 is above 1000 nM in assay [3] and 250 nM in assay [4].

In the case of `O=C(N[C@H](CNC(=O)c1ccc2cn(CCCNC3=NCCN3)nc2c1)C(=O)O)OCc1ccccc1`, the IC50 in assay [3] is above 1000 nM; in assay [4], 25 nM.

As for `O=C(N[C@@H](CNC(=O)c1ccc2c(cnn2CCCNC2=NCCN2)c1)C(=O)O)OCc1ccccc1`, the results for the IC50 in assay [3] and in assay [4] were 460 nM and 3.8 nM, respectively.

`O=C(NC[C@H](NS(=O)(=O)Nc1ccccc1)C(=O)O)c1ccc2c(cnn2CCCNc2ccccn2)c1` displayed an IC50 in assay [2] of 170 nM.

In turn, `Cc1cc(C)c(NC(=O)[C@H](CC(=O)O)NC(=O)c2ccc3c(cnn3CCCNc3ccccn3)c2)c(C)c1` had an IC50 in assay [2] above 1000 nM.

For the compound `O=C(NC[C@H](NS(=O)(=O)c1ccc(C(F)(F)F)cc1)C(=O)O)c1ccc2c(cnn2CCCNc2ncc[nH]2)c1`, the IC50 in assay [2] was determined as 52 nM.

Take `Cc1ccc(S(=O)(=O)N[C@@H](CNC(=O)c2ccc3c(cnn3CCCNc3ncc[nH]3)c2)C(=O)O)cc1`: inhibition in assay [2] was half-maximal at 16 nM (IC50).

Regarding `Cc1cc(C)c(S(=O)(=O)N[C@@H](CNC(=O)c2ccc3c(cnn3CCC(=O)Nc3ncc[nH]3)c2)C(=O)O)c(C)c1`, the IC50 in assay [2] is 56 nM.

Compound `Cc1cccc(C)c1S(=O)(=O)N[C@@H](CNC(=O)c1ccc2c(cnn2CCCNc2ncc[nH]2)c1)C(=O)O` returned an IC50 in assay [2] of 10 nM.

The term IC50 denotes the concentration that inhibits the measured activity by half. Lower therefore signals higher potency.
